Data set [1] concerns Plasmodium falciparum. Description: Antiplasmodial activity against chloroquine-resistant Plasmodium falciparum Dd2 infected in erythrocytes assessed as reduction in parasite growth after 72 hrs by SYBR green I staining based fluorescence assay. In kind it is functional, organism-based. The settings on record: Dd2, Erythrocyte. In outline: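 Asexual P. falciparum cultures at 1% parasitemia and 1% hematocrit, given serial dilutions in DMSO (0.1% maximum), were incubated 72 h at 37 °C in 5% CO2. Plates were frozen, thawed and lysed with Tris/saponin/EDTA/Triton X-100 buffer containing SYBR Green I, then kept 1 h dark at room temperature. Fluorescence was read at 485 excitation/530 emission. EC50 came from non-linear dose-response curves.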

In data set [2] the test system is HepG2. Kind of data set: Cytotoxicity against human HepG2 cells assessed as reduction in cell viability after 48 hrs by MTS assay. In kind it is cell-based. The settings on record: HepG2, 48 h. In outline: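 HepG2 cells seeded at 2250 per well, grown 24 h at 37 °C, 5% CO2. Serial compound dilutions starting at 25 μM added for a further 48 h. MTS reagent added for 3 h at 37 °C; viability read as absorbance at 490 nm.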
(In general: Tetrazolium assays rely on reduction of a dye to a coloured formazan, in cell work by metabolically active cells.)

Data set [3] concerns Plasmodium falciparum. Description: Antiplasmodial activity against chloroquine-sensitive Plasmodium falciparum 3D7 infected in erythrocytes assessed as reduction in parasite growth after 72 hrs by SYBR green I staining based fluorescence assay. In kind it is functional, organism-based. The settings on record: 3D7, Erythrocyte. In outline: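 Compound dilutions in DMSO (max 0.1% DMSO) added to P. falciparum culture at 1% parasitemia, 1% hematocrit; 72 h at 37 °C, 5% CO2. Plates frozen, thawed, lysed with buffer containing saponin, Triton X-100, EDTA and SYBR Green I; 1 h dark at room temperature; fluorescence ex 485/em 530. EC50 from non-linear dose-response curves.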

Data set [4] is described as follows: Stability in mouse liver microsomes assessed as parent compound remaining at 1 uM after 15 mins in presence of NADPH regenerating system by LC/MS analysis. In kind it is ADME, Microsome. The settings on record: read-out: Stabilty. In outline:
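Compound at 1 μM final (from 25 μM DMSO stock) with 0.5 mg/mL mouse liver microsomes, NADPH-regenerating system (1.3 mM NADP, 3.3 mM glucose 6-phosphate, 3.3 mM MgCl2, 0.4 U/mL G6PDH) in 0.1 M potassium phosphate pH 7.4, 37 °C with shaking. Aliquots quenched in cold acetonitrile, centrifuged, quantified by LC/MS as percent parent remaining relative to T = 0; CLint and t1/2 reported.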
For orientation: Liver microsomes are a subcellular fraction often used to study metabolism.

The subject of data set [5] is Plasmodium falciparum. Kind of data set: Parasiticidal activity against chloroquine-resistant Plasmodium falciparum Dd2 infected in erythrocytes assessed as reduction in parasitemia at 50 nM incubated for 24 to 48 hrs followed by compound washout and then incubated for 96 hrs by Giemsa staining based microscopic analysis. In kind it is functional, organism-based. The settings on record: time 24-48 hrs.

In data set [6] the test system is Plasmodium falciparum. Kind of data set: Antimalarial activity against Plasmodium falciparum RKL9 gametocytes incubated for 48 hrs by Giemsa staining based assay. The settings on record: RKL9, 48 h. In kind it is functional, organism-based.
For data set [7], the system named is Plasmodium falciparum. Description: Parasiticidal activity against chloroquine-resistant Plasmodium falciparum Dd2 infected in erythrocytes assessed as reduction in parasitemia at 5 times of EC50 incubated for 6 to 12 hrs followed by compound washout and then incubated for 96 hrs by Giemsa staining based microscopic analysis. In kind it is functional, organism-based. The settings on record: time 6-12 hrs.

The test system of data set [8] is Plasmodium falciparum. Description: Antiplasmodial activity against synchronized chloroquine-resistant Plasmodium falciparum Dd2 assessed as effect on schizont maturation and reinvasion of merozoite at 5 times of EC50 treated with compound at 42 hrs post invasion and measured after 12 hrs by Giemsa staining-based microscopic analysis. In kind it is functional, organism-based. The method in brief: (§1)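 Samples taken at 12 h intervals were made into Giemsa-stained thin smears and scored by microscopy for intraerythrocytic stage and development, against untreated control cultures.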

Data set [9] relates to Plasmodium falciparum. Kind of data set: Antiplasmodial activity against synchronized chloroquine-resistant Plasmodium falciparum Dd2 assessed as morphological changes at 5 times of EC50 treated with compound at 6 hrs post invasion and measured after 12 hrs by Giemsa staining-based microscopic analysis. In kind it is functional, organism-based. The method in brief:
as §1

In data set [10] the test system is Plasmodium falciparum. Kind of data set: Antiplasmodial activity against synchronized chloroquine-resistant Plasmodium falciparum Dd2 assessed as prevention of parasite cell cycle progression at 5 times of EC50 treated with compound at 6 to 30 hrs post invasion and measured after 12 hrs by Giemsa staining-based microscopic analysis. In kind it is functional, organism-based. The method in brief: as §1

The subject of data set [11] is Plasmodium falciparum. Description: Antiplasmodial activity against synchronized chloroquine-resistant Plasmodium falciparum Dd2 assessed as reduction in DNA content at 5 times of EC50 treated with compound at 42 hrs post invasion measured after 12 hrs by YOYO-1 staining-based flow cytometric analysis. In kind it is functional, organism-based.
For data set [12], the system named is Plasmodium falciparum. Description: Antiplasmodial activity against synchronized chloroquine-resistant Plasmodium falciparum Dd2 assessed as reduction in DNA content at 5 times of EC50 treated with compound at 6 to 30 hrs post invasion measured after 12 hrs by YOYO-1 staining-based flow cytometric analysis. In kind it is functional, organism-based. A general note: Flow cytometry measures light scatter and fluorescence of single cells or particles in a stream.

The test system of data set [13] is Plasmodium falciparum. Kind of data set: Antiplasmodial activity against early stage (II/III) gametocytes of Plasmodium falciparum 3D7 harboring luc7 incubated for 72 hrs by ONE-Glo luciferase assay. In kind it is functional, organism-based. The settings on record: 3D7, 72 h. In outline: (§2)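 Gametocytes of the 3D7 luc7 line were induced by nutrient starvation and cleared of asexual parasites with heparin-treated medium. Stage II-III or IV-V gametocytes were Percoll-purified, and 50,000 per well were exposed 72 h to a 19-point gradient (0.038 nM to 10 μM). Read-out was ONE-Glo luciferase after 5 min with reagent. EC50 came from four-parameter variable-slope nonlinear regression.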

Data set [14] deals with Hemozoin. Description: Inhibition of beta-hematin formation after 16 hrs by inverted microscopic analysis.
In data set [15] the test system is Plasmodium falciparum. Description: Antiplasmodial activity against late stage (IV/V) gametocytes of Plasmodium falciparum 3D7 harboring luc7 incubated for 72 hrs by ONE-Glo luciferase assay. In kind it is functional, organism-based. The settings on record: 3D7, 72 h. The method in brief: as §2
In data set [16] the test system is Plasmodium falciparum. Kind of data set: Antiplasmodial activity against synchronized chloroquine-resistant Plasmodium falciparum Dd2 assessed as appearance of large vacuoles at 5 times of EC50 treated with compound at 6 to 42 hrs post invasion and measured after 12 hrs by Giemsa staining-based microscopic analysis. In kind it is functional, organism-based. The method in brief: as §1

In data set [17] the test system is Plasmodium falciparum. Kind of data set: Parasiticidal activity against chloroquine-resistant Plasmodium falciparum Dd2 infected in erythrocytes assessed as reduction in parasitemia at 6.6 nM incubated for 6 to 12 hrs followed by compound washout and then incubated for 96 hrs by Giemsa staining based microscopic analysis. In kind it is functional, organism-based. The settings on record: time 6-12 hrs.

For data set [18], the system named is Hemozoin. Description: Inhibition of beta-hematin formation at 12.5 to 200 uM after 16 hrs by inverted microscopic analysis. The settings on record: dose 12.5-200 µM.

The source made the active and inactive calls. No cut-off for these calls is given here.

As a reminder, the EC50 is the concentration giving half of the maximal effect. As to `O=C1c2ccccc2C(=O)N1Cc1cn(CCCCNc2cc(/C=C/c3ccncc3)nc3ccc(Cl)cc23)nn1`, the EC50 in data set [1] came to 1 µM.
As for `OCCN1CCN(Cc2cn(CCCCNc3cc(/C=C/c4ccncc4)nc4ccc(Cl)cc34)nn2)CC1`, the EC50 in [2] was over 25 µM; in data set [1], 0.67 µM; in data set [3], 0.64 µM.
On to `O=C1S/C(=C\c2ccccc2)C(=O)N1Cc1cn(CCNc2cc(/C=C/c3ccncc3)nc3ccc(Cl)cc23)nn1`, for which the remaining at 0.25 h, 1 µM in [4] is under 50%. The EC50 in data set [2] stood at 5.73 µM; in data set [1], 0.24 µM; in data set [3], 0.44 µM.
Turning to `C[C@H]1[C@@H](O)O[C@@H]2O[C@@]3(C)CC[C@H]4[C@H](C)CC[C@@H]1[C@@]24OO3`, the outcome in data set [5] was Active.
The IC50 is the midpoint of a concentration-inhibition curve. Low values mean higher potency, high ones lower potency. With `O=C(Cn1cc(COc2ccc(Br)cc2)nn1)NCCNc1ccnc2cc(Cl)ccc12`, the concentration for half-maximal inhibition (IC50) in data set [6] is 8.5 µM.
Regarding `Clc1ccc2nc(/C=C/c3ccncc3)cc(NCCn3cc(CN4CCCC4)nn3)c2c1`, the EC50 in [1] was determined as 2.96 µM.
As for `Clc1ccc2nc(/C=C/c3ccncc3)cc(NCCCCn3cc(CN4CCCCC4)nn3)c2c1`, the outcome in [7], in [10], in data set [12] and in data set [16] was Active. For the same compound, the remaining at 0.25 h, 1 µM in data set [4] is under 50%. Further, the outcome in data set [8], in data set [9] and in data set [11] was inactive. Further, the EC50 in [2] worked out at 5.49 µM; in [13] it was 0.95 µM; in [1], 0.04 µM; in data set [15] it was 0.89 µM; in data set [3], 0.07 µM. Also, the inhibition result in [14] is “Dose-dependent effect”.
In the case of `Clc1ccc2nc(/C=C/c3ccncc3)cc(-n3cc(CN4CCCCC4)nn3)c2c1`, the EC50 in data set [1] is 1.24 µM.
`CCN(CC)Cc1cn(CCNc2cc(/C=C/c3ccncc3)nc3ccc(Cl)cc23)nn1`: in [1], the EC50 came to 1.32 µM.
`O=C1C(O)=C([C@H]2CC[C@H](c3ccc(Cl)cc3)CC2)C(=O)c2ccccc21`: the result in [17] was Active.
For `Clc1ccc2nc(/C=C/c3ccncc3)cc(NCCn3cc(CN4CCOCC4)nn3)c2c1`, the EC50 in data set [1] turned out to be 1.85 µM.
The same measure, in the same setting: to `O=C1c2ccccc2C(=O)N1Cc1cn(-c2cc(/C=C/c3ccncc3)nc3ccc(Cl)cc23)nn1` belongs 8.79 µM.
With `Clc1ccc2nc(/C=C/c3ccncc3)cc(NCCCCn3cc(CN4CCOCC4)nn3)c2c1`, the remaining at 0.25 h, 1 µM in data set [4] is under 50%. Also, the EC50 is over 25 µM in data set [2], 0.17 µM in [1] and 0.23 µM in data set [3].
The corresponding values for `Clc1ccc2nc(/C=C/c3ccncc3)cc(NCCCCn3cc(Cn4cccn4)nn3)c2c1` are under 50%, 21.2 µM, 0.35 µM and 0.28 µM.
On to `CCN(CC)Cc1cn(-c2cc(/C=C/c3ccncc3)nc3ccc(Cl)cc23)nn1`, for which, in [1], the EC50 amounted to 1.32 µM.
Still for that read-out and setting: to `Clc1ccc2nc(/C=C/c3ccncc3)cc(NCCn3cc(Cn4cccn4)nn3)c2c1` belongs 1.18 µM; to `OCCN1CCN(Cc2cn(CCNc3cc(/C=C/c4ccncc4)nc4ccc(Cl)cc34)nn2)CC1`, 4.27 µM.
`CN1CCN(Cc2cn(CCCCNc3cc(/C=C/c4ccncc4)nc4ccc(Cl)cc34)nn2)CC1`: the remaining at 0.25 h, 1 µM in data set [4] is under 50%. The results for the EC50 in [2], in data set [1] and in data set [3] were 15.8 µM, 0.16 µM and 0.16 µM, respectively.
`CN1CCN(Cc2cn(-c3cc(/C=C/c4ccncc4)nc4ccc(Cl)cc34)nn2)CC1`: the EC50 in [1] is over 10 µM.
On the same count and under the same terms, to `O=C1c2ccccc2C(=O)N1Cc1cn(CCNc2cc(/C=C/c3ccncc3)nc3ccc(Cl)cc23)nn1` belongs 1.07 µM; to `CN1CCN(Cc2cn(CCNc3cc(/C=C/c4ccncc4)nc4ccc(Cl)cc34)nn2)CC1`, over 10 µM; to `OCCN1CCN(Cc2cn(-c3cc(/C=C/c4ccncc4)nc4ccc(Cl)cc34)nn2)CC1`, 1.66 µM.
On the same count and under the same terms, to `Clc1ccc2nc(/C=C/c3ccncc3)cc(-n3cc(CN4CCCC4)nn3)c2c1` belongs 1.65 µM.
On to `CCN(CC)CCCC(C)Nc1ccnc2cc(Cl)ccc12` (stereo unspecified), for which the inhibition entry in [18] is “Active”.
As for `Clc1ccc2nc(/C=C/c3ccncc3)cc(NCCn3cc(CN4CCCCC4)nn3)c2c1`, the EC50 in data set [2] came to 13.5 µM; in data set [1], 0.55 µM; in data set [3], 0.47 µM.
In the same order, the values of `Clc1ccc2nc(/C=C/c3ccncc3)cc(NCCCCn3cc(CN4CCCC4)nn3)c2c1` are over 25 µM, 0.69 µM and 0.52 µM.
On to `O=C1S/C(=C\c2ccccc2)C(=O)N1Cc1cn(CCCCNc2cc(/C=C/c3ccncc3)nc3ccc(Cl)cc23)nn1`, for which the EC50 in data set [2] was over 25 µM; in data set [1], 0.6 µM; in data set [3], 0.33 µM.
For `Clc1ccc2nc(/C=C/c3ccncc3)cc(-n3cc(CN4CCOCC4)nn3)c2c1`, in [1], the EC50 was over 10 µM.

The values are drawn from ChEMBL document CHEMBL4732055, “Discovery of fast-acting dual-stage antimalarial agents by profiling pyridylvinylquinoline chemical space via copper catalyzed azide-alkyne cycloadditions” (Eur J Med Chem, 2021).
